In ChEMBL document CHEMBL1151266, “Cytotoxic principles from the formosan milkweed, Asclepias curassavica” (J Nat Prod, 2005):
Converted amounts (≈) assume the structure as drawn.

Columns and labels:
Assay type in all cases: functional, cell-based
A549 = assay: Cytotoxicity against human A549 cells after 3 days by MTT assay; details: A549, 72 h
Summary of the method: (§1)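 Freshly trypsinized cells seeded at 5000-10 000 per well; test agents added from DMSO stock. After 3 days in culture, attached cells incubated with MTT (0.5 mg/mL, 1 h), then solubilized in DMSO; absorbance read at 550 nm. IC50 taken as concentration reducing cell growth by 50%.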

HepG2 = assay: Cytotoxicity against human HepG2 cells after 3 days by MTT assay; details: HepG2, 72 h
Summary of the method: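 Freshly trypsinized cells seeded at 5000-10 000 per well; test agents added from DMSO stock. After 3 days in culture, attached cells incubated with MTT (0.5 mg/mL, 1 h), then solubilized in DMSO; absorbance read at 550 nm.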

MCF7 = assay: Cytotoxicity against human MCF7 cells after 3 days by MTT assay; details: MCF7, 72 h; summary of the method: as §1
MDA-MB-231 = assay: Cytotoxicity against human MDA-MB-231 cells after 3 days by MTT assay; details: MDA-MB-231, 72 h; summary of the method: as §1
KB = assay: Cytotoxicity against human KB cells

C[C@@H]1C[C@H](O)[C@]2(O)O[C@@H]3C[C@@]4(C=O)[C@@H](CC[C@@H]5[C@@H]4CC[C@]4(C)[C@@H](C6=CC(=O)OC6)C[C@@H](O)[C@]54O)C[C@H]3O[C@@H]2O1
IC50 (A549): 0.1 µg/mL (≈ 0.182 µM)
IC50 (HepG2): 0.15 µg/mL (≈ 0.273 µM)
IC50 (MCF7): 0.48 µg/mL (≈ 0.875 µM)
IC50 (MDA-MB-231): 0.98 µg/mL (≈ 1.79 µM)

CC(=O)O[C@@H]1C[C@]2(O)[C@@H]3CC[C@H]4C[C@H]5O[C@@H]6O[C@H](C)C[C@H](O)[C@]6(O)O[C@@H]5C[C@]4(C=O)[C@H]3CC[C@]2(C)[C@H]1C1=CC(=O)OC1
IC50 (A549): 0.11 µg/mL (≈ 0.186 µM)
IC50 (HepG2): 0.39 µg/mL (≈ 0.66 µM)
IC50 (MCF7): 0.28 µg/mL (≈ 0.474 µM)
IC50 (MDA-MB-231): 0.49 µg/mL (≈ 0.83 µM)

CC(=O)O[C@H]1C[C@@H](C)O[C@H]2O[C@@H]3C[C@@H]4CC[C@@H]5[C@H](CC[C@]6(C)[C@@H](C7=CC(=O)OC7)[C@H](OC(C)=O)C[C@]56O)[C@@]4(C=O)C[C@H]3O[C@]21O
IC50 (A549): 0.02 µg/mL (≈ 0.0316 µM)
IC50 (HepG2): 0.13 µg/mL (≈ 0.205 µM)
IC50 (MCF7): 0.17 µg/mL (≈ 0.269 µM)
IC50 (MDA-MB-231): 0.39 µg/mL (≈ 0.616 µM)

CC(=O)O[C@H]1C[C@@H](C)O[C@H]2O[C@@H]3C[C@@H]4CC[C@@H]5[C@H](CC[C@]6(C)[C@@H](C7=CC(=O)OC7)[C@H](O)C[C@]56O)[C@@]4(C=O)C[C@H]3O[C@]21O
IC50 (A549): 0.14 µg/mL (≈ 0.237 µM)
IC50 (HepG2): 0.51 µg/mL (≈ 0.863 µM)
IC50 (MCF7): 1 µg/mL (≈ 1.69 µM)
IC50 (MDA-MB-231): 1.52 µg/mL (≈ 2.57 µM)

C[C@@H]1C[C@@H](O)[C@]2(O)O[C@@H]3C[C@@]4(C=O)[C@@H](CC[C@@H]5[C@@H]4CC[C@]4(C)[C@@H](C6=CC(=O)OC6)C[C@@H](O)[C@]54O)C[C@H]3O[C@@H]2O1
IC50 (A549): 0.07 µg/mL (≈ 0.128 µM)
IC50 (HepG2): 0.16 µg/mL (≈ 0.292 µM)
IC50 (MCF7): 0.38 µg/mL (≈ 0.693 µM)
IC50 (MDA-MB-231): 0.45 µg/mL (≈ 0.82 µM)

CC(=O)O[C@H]1C[C@@H](C)O[C@H]2O[C@@H]3C[C@@H]4CC[C@@H]5[C@H](CC[C@]6(C)[C@@H](C7=CC(=O)OC7)CC[C@]56O)[C@@]4(C=O)C[C@H]3O[C@]21O [ASCLEPIN]
IC50 (A549): 0.01 µg/mL (≈ 0.0174 µM)
IC50 (HepG2): 0.05 µg/mL (≈ 0.087 µM)
IC50 (MCF7): 0.02 µg/mL (≈ 0.0348 µM)
IC50 (MDA-MB-231): 0.06 µg/mL (≈ 0.104 µM)

C[C@@H]1C[C@@H](O)[C@]2(O)O[C@@H]3C[C@@]4(C=O)[C@@H](CC[C@@H]5[C@@H]4CC[C@]4(C)[C@@H](C6=CC(=O)OC6)CC[C@]54O)C[C@H]3O[C@@H]2O1 [CALACTIN]
IC50 (A549): 0.0029 µg/mL (≈ 0.00544 µM)
IC50 (HepG2): 0.02 µg/mL (≈ 0.0375 µM)
IC50 (MCF7): 0.01 µg/mL (≈ 0.0188 µM)
IC50 (MDA-MB-231): 0.03 µg/mL (≈ 0.0563 µM)

C[C@@H]1C[C@H](O)[C@]2(O)O[C@@H]3C[C@@]4(C=O)[C@@H](CC[C@@H]5[C@@H]4CC[C@]4(C)[C@@H](C6=CC(=O)OC6)CC[C@]54O)C[C@H]3O[C@@H]2O1 [CALOTROPIN]
IC50 (KB): 0.015 µg/mL (≈ 0.0282 µM)
IC50 (A549): 0.02 µg/mL (≈ 0.0375 µM)
IC50 (HepG2): 0.11 µg/mL (≈ 0.207 µM)
IC50 (MCF7): 0.08 µg/mL (≈ 0.15 µM)
IC50 (MDA-MB-231): 0.16 µg/mL (≈ 0.3 µM)

C[C@]12CC[C@H](O)C[C@H]1CC[C@@H]1[C@@H]2CC[C@]2(C)[C@@H](C3=CC(=O)OC3)CC[C@]12O [DIGITOXIGENIN]
IC50 (A549): 0.24 µg/mL (≈ 0.641 µM)
IC50 (HepG2): 0.12 µg/mL (≈ 0.32 µM)
IC50 (MCF7): 1.69 µg/mL (≈ 4.51 µM)
IC50 (MDA-MB-231): 1.9 µg/mL (≈ 5.07 µM)

COc1cccc2c1C(=O)c1c(O)c3c(c(O)c1C2=O)C[C@@](O)(C(=O)CO)C[C@@H]3O[C@H]1C[C@H](N)[C@H](O)[C@H](C)O1 [DOXORUBICIN]
IC50 (A549): 0.79 µg/mL (≈ 1.45 µM)
IC50 (MCF7): 0.56 µg/mL (≈ 1.03 µM)

C[C@@H]1CC(=O)[C@]2(O)O[C@@H]3C[C@@]4(C=O)[C@@H](CC[C@@H]5[C@@H]4CC[C@]4(C)[C@@H](C6=CC(=O)OC6)CC[C@]54O)C[C@H]3O[C@@H]2O1 [USCHARIDIN]
IC50 (A549): 0.01 µg/mL (≈ 0.0188 µM)
IC50 (HepG2): 0.04 µg/mL (≈ 0.0754 µM)
IC50 (MCF7): 0.04 µg/mL (≈ 0.0754 µM)
IC50 (MDA-MB-231): 0.09 µg/mL (≈ 0.17 µM)

C[C@@H]1C[C@@]2(N=CCS2)[C@]2(O)O[C@@H]3C[C@@]4(C=O)[C@@H](CC[C@@H]5[C@@H]4CC[C@]4(C)[C@@H](C6=CC(=O)OC6)CC[C@]54O)C[C@H]3O[C@@H]2O1 [USCHARIN]
IC50 (A549): 0.01 µg/mL (≈ 0.017 µM)
IC50 (HepG2): 1.1 µg/mL (≈ 1.87 µM)
IC50 (MCF7): 0.04 µg/mL (≈ 0.0681 µM)
IC50 (MDA-MB-231): 0.1 µg/mL (≈ 0.17 µM)
